In PMC7429258 (Molecular pharmaceutics, 2020):
“Also recorded” adds a separate entry of the source.

Tests used:
[1] = tested on: untransfected HEK293 cells; experiment: fura-2 assay of [Ca2+]i in untransfected HEK293 cells; assay type: cell-based, human; conditions: DG2 0.1–10 μM; ADP 20 μM positive control
Summary of the method: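 Trypsinized HEK293 cells plated on rat tail collagen-coated 96-well plates and loaded with fura-2 AM. Read in kinetic mode on a fluorescence plate reader. Test solutions added by automated pipetting at 100 s. Data sampled at 6 s intervals over 300 s. Read-out: percent change in 340/380 ratio after baseline subtraction. Each experiment repeated at least three times.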

CCK2i4svR = target: T1, CCK2i4svR (Homo sapiens, UniProt P32239); assay type: binding; conditions: read-out: IC50, displacement of [125I][I-Tyr12,Leu15]gastrin; HEK293-CCK2i4svR cell membranes, 60 min at 22 °C, mean ± SD, n = 3
T1 sequence (P32239 1-516 isoform P32239-2): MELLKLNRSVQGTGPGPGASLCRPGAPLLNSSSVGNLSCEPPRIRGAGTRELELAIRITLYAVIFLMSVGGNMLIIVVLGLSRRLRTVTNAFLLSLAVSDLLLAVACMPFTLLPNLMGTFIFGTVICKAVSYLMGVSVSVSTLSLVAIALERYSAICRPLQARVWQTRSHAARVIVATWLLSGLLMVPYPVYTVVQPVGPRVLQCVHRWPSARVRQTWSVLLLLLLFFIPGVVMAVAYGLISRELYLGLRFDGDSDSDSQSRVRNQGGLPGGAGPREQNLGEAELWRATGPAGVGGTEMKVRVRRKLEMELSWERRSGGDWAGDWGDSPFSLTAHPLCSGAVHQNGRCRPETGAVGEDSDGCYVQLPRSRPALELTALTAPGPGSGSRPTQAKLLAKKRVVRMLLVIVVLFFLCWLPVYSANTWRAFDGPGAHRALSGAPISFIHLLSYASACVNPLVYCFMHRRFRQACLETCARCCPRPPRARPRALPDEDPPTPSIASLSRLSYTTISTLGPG
Summary of the method: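 Parent nonpeptidic antagonist served as reference. Stopped with ice-cold 10 mM HEPES pH 7.4/150 mM NaCl, then rapid GF/B glass-fibre filtration and gamma counting. IC50 by one-site nonlinear regression; mean ± SD, three experiments in triplicate.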

Nc1ncnc2c1ncn2[C@@H]1O[C@H](COP(=O)(O)OP(=O)(O)O)[C@@H](O)[C@H]1O [ADP]
agonist action on [Ca2+]i in untransfected HEK293 cells [1]: did respond; also recorded: does exert an agonist action

CC(C)(C)C(=O)CN1C(=O)[C@H](NC(=O)Nc2cccc(C(=O)O)c2)CN(C2CCCCC2)c2ccccc21 [Z-360, 3-[[[[(3R)-5-cyclohexyl-1-(3,3-dimethyl-2-ox-obutyl)-2,3,4,5-tetrahydro-2-oxo-1H-1,5-benzodiazepin-3-yl]-amino]carbonyl]amino]benzoic acid]
IC50 (CCK2i4svR): 1.57 ± 0.14 nM
